Measured values taken from ChEMBL document CHEMBL2029271, “Design and synthesis of cannabinoid receptor 1 antagonists for peripheral selectivity” (J Med Chem, 2012).

Experiments:
[1] = target: T1, Cannabinoid receptor 1 (Homo sapiens, UniProt P21554); details: CHO-K1
[2] = tested on: MDCK; assay: Permeability from apical to basal side of MDCK cells expressing human mdr1 gene; type: ADME, cell-based, Canis lupus familiaris; details: dog
In short: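 MDCK-mdr1 cells grown 4 days to confluence on Transwell-type filters in DMEM/F12 with 10% FBS and antibiotics. Compound added apically at 3.16 μM in HBSS with 25 mM D-glucose, HEPES-buffered to pH 7.4; 1 hr at 37°C. Apical and basal samples collected and analysed by LC-MS/MS (MRM).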

[3] = organism: Homo sapiens; assay: Selectivity ratio of Ki for CB2 receptor to Ki for human CB1 receptor
[4] = target: Cannabinoid receptor 2 (Homo sapiens, UniProt P34972); assay: Displacement of [3H]CP55940 from CB2 receptor expressed in CHO-K1 cells; type: cell-based
Chain of Cannabinoid receptor 2 (P34972 whole entry): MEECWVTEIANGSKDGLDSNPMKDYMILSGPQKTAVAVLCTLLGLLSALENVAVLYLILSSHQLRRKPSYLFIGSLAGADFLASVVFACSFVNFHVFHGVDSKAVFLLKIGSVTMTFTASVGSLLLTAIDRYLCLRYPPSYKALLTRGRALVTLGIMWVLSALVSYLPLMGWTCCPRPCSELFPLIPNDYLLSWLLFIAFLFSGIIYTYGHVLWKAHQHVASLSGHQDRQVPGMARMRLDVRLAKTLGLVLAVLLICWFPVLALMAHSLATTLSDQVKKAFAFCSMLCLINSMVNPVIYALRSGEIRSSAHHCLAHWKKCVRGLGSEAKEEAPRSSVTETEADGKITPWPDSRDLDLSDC

[5] = target: T1, Cannabinoid receptor 1; assay: biochemical; type: cell-based, CHO-K1
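For Ke in this document: antagonism measured as blockade of CP55940-evoked intracellular Ca2+ rise, read fluorometrically, in cells additionally carrying Galphaq16.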

T1 sequence (P21554 whole entry): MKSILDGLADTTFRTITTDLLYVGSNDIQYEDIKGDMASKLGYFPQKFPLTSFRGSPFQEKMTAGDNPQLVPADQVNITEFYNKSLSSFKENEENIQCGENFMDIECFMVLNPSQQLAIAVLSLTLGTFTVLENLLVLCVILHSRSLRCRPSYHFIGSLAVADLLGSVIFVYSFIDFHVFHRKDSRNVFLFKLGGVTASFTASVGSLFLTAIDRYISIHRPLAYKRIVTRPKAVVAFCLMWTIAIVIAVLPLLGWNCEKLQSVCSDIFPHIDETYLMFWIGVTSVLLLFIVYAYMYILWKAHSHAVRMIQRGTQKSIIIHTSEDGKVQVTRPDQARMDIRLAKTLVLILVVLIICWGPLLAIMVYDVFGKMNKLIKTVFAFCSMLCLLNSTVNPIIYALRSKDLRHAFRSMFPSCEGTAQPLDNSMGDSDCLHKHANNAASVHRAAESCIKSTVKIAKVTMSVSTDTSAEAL

Structure (SMILES): Cc1c(C(=O)NC2CCN(S(N)(=O)=O)CC2)nn(-c2ccc(Cl)cc2Cl)c1-c1ccc(Cl)cc1
- Ke [1]: 592 nM

Structure (SMILES): Cc1c(C(=O)NC2CCNCC2)nn(-c2ccc(Cl)cc2Cl)c1-c1ccc(Cl)cc1
- Ke [1]: 5120 nM

Structure (SMILES): CC(=O)N1CCC[C@H](NC(=O)c2nn(-c3ccc(Cl)cc3Cl)c(-c3ccc(Cl)cc3)c2C)C1
- Ke [1]: 86 nM
- permeability [2]: 14%
- Ratio Ki [3]: 111
- Ki [4]: 4.35 µM
- Ki [5]: 0.0391 µM

Structure (SMILES): CCCCNC(=O)N1CCC[C@@H](NC(=O)c2nn(-c3ccc(Cl)cc3Cl)c(-c3ccc(Cl)cc3)c2C)C1
- Ke [1]: 118 nM
- Ratio Ki [3]: 24
- Ki [4]: 3.03 µM
- Ki [5]: 0.125 µM

Structure (SMILES): CCNC(=O)NCC1CCC(CNC(=O)c2nn(-c3ccc(Cl)cc3Cl)c(-c3ccc(Cl)cc3)c2C)CC1 (stereo unspecified)
- Ke [1]: 135 nM

Structure (SMILES): Cc1c(C(=O)N[C@H]2CCCN(C(=O)NC(C)C)C2)nn(-c2ccc(Cl)cc2Cl)c1-c1ccc(Cl)cc1
- Ke [1]: 265 nM

Structure (SMILES): Cc1c(C(=O)N2CCC(NC(=O)NC3CCCCC3)(c3ccccc3)CC2)nn(-c2ccc(Cl)cc2Cl)c1-c1ccc(Cl)cc1
- Ke [1]: 12 nM
- Ratio Ki [3]: 25
- Ki [4]: 20 µM

Structure (SMILES): Cc1c(C(=O)NC2CCN(C(N)=O)CC2)nn(-c2ccc(Cl)cc2Cl)c1-c1ccc(Cl)cc1
- Ke [1]: 4100 nM

Structure (SMILES): Cc1c(C(=O)N[C@H]2CCCNC2)nn(-c2ccc(Cl)cc2Cl)c1-c1ccc(Cl)cc1
- Ke [1]: 1880 nM

Structure (SMILES): CCCCNC(=O)N1CCC(NC(=O)c2nn(-c3ccc(Cl)cc3Cl)c(-c3ccc(Cl)cc3)c2C)CC1
- Ke [1]: 78.1 nM
- Ratio Ki [3]: 47
- Ki [4]: 8.72 µM
- Ki [5]: 0.187 µM

Structure (SMILES): Cc1c(C(=O)N2CCC(N)(c3ccccc3)CC2)nn(-c2ccc(Cl)cc2Cl)c1-c1ccc(Cl)cc1
- Ke [1]: 485 nM
- Ratio Ki [3]: 10.8

Structure (SMILES): CCNC1(C(N)=O)CCN(C(=O)c2nn(-c3ccc(Cl)cc3Cl)c(-c3ccc(Cl)cc3)c2C)CC1
- Ke [1]: 91 nM
- Ratio Ki [3]: 28.3

Structure (SMILES): CCNC1(C(N)=O)CCN(c2ncnc3c2nc(-c2ccccc2Cl)n3-c2ccc(Cl)cc2)CC1 [OTENABANT]
- permeability [2]: 90%

Structure (SMILES): Cc1c(C(=O)NCC2CCC(CNC(=O)NC(C)C)CC2)nn(-c2ccc(Cl)cc2Cl)c1-c1ccc(Cl)cc1 (stereo unspecified)
- Ke [1]: 351 nM

Structure (SMILES): Cc1c(C(=O)N[C@H]2CCCN(S(C)(=O)=O)C2)nn(-c2ccc(Cl)cc2Cl)c1-c1ccc(Cl)cc1
- Ke [1]: 62 nM
- permeability [2]: < 1%
- Ratio Ki [3]: 140
- Ki [4]: 10.9 µM
- Ki [5]: 0.0779 µM

Structure (SMILES): Cc1c(C(=O)N2CCC(NC(=O)Nc3ccc(C#N)cc3)(c3ccccc3)CC2)nn(-c2ccc(Cl)cc2Cl)c1-c1ccc(Cl)cc1
- Ke [1]: > 10000 nM

Structure (SMILES): Cc1c(C(=O)N[C@H]2CCCN(C(=O)NC(C)(C)C)C2)nn(-c2ccc(Cl)cc2Cl)c1-c1ccc(Cl)cc1
- Ke [1]: 206 nM

Structure (SMILES): CCCNC(=O)NCC1CCC(CNC(=O)c2nn(-c3ccc(Cl)cc3Cl)c(-c3ccc(Cl)cc3)c2C)CC1 (stereo unspecified)
- Ke [1]: 486 nM

Structure (SMILES): CCCNC(=O)N1CCC[C@H](NC(=O)c2nn(-c3ccc(Cl)cc3Cl)c(-c3ccc(Cl)cc3)c2C)C1
- Ke [1]: 70 nM
- Ratio Ki [3]: 29
- Ki [4]: 7.8 µM
- Ki [5]: 0.271 µM

Structure (SMILES): CCCNC(=O)N1CCC(NC(=O)c2nn(-c3ccc(Cl)cc3Cl)c(-c3ccc(Cl)cc3)c2C)CC1
- Ke [1]: 66.5 nM
- Ratio Ki [3]: 46
- Ki [4]: 8.46 µM
- Ki [5]: 0.184 µM

Structure (SMILES): CCOC(=O)N1CCC[C@H](NC(=O)c2nn(-c3ccc(Cl)cc3Cl)c(-c3ccc(Cl)cc3)c2C)C1
- Ke [1]: 75 nM
- permeability [2]: < 1%
- Ratio Ki [3]: 83
- Ki [4]: 5.42 µM
- Ki [5]: 0.0655 µM

Structure (SMILES): CC(=O)N1CCC[C@@H](NC(=O)c2nn(-c3ccc(Cl)cc3Cl)c(-c3ccc(Cl)cc3)c2C)C1
- Ke [1]: 530 nM

Structure (SMILES): Cc1c(C(=O)N2CCC(NC(=O)Nc3ccc(F)cc3)(c3ccccc3)CC2)nn(-c2ccc(Cl)cc2Cl)c1-c1ccc(Cl)cc1
- Ke [1]: 89 nM
- Ratio Ki [3]: 33
- Ki [4]: 20 µM
- Ki [5]: 0.614 µM

Structure (SMILES): Cc1c(C(=O)N[C@@H]2CCCN(C(=O)NC(C)C)C2)nn(-c2ccc(Cl)cc2Cl)c1-c1ccc(Cl)cc1
- Ke [1]: 31.3 nM
- Ratio Ki [3]: 43
- Ki [4]: 4.13 µM
- Ki [5]: 0.097 µM

Structure (SMILES): CC(=O)NC1(c2ccccc2)CCN(C(=O)c2nn(-c3ccc(Cl)cc3Cl)c(-c3ccc(Cl)cc3)c2C)CC1
- Ke [1]: 201 nM
- Ratio Ki [3]: 3.4

Structure (SMILES): CCNC(=O)N1CCC(NC(=O)c2nn(-c3ccc(Cl)cc3Cl)c(-c3ccc(Cl)cc3)c2C)CC1
- Ke [1]: 20.5 nM
- Ratio Ki [3]: 35
- Ki [4]: 5.69 µM
- Ki [5]: 0.165 µM

Structure (SMILES): CCCNC(=O)N1CCC[C@@H](NC(=O)c2nn(-c3ccc(Cl)cc3Cl)c(-c3ccc(Cl)cc3)c2C)C1
- Ke [1]: 27 nM
- Ratio Ki [3]: 23
- Ki [4]: 3.09 µM
- Ki [5]: 0.134 µM

Structure (SMILES): CCOC(=O)N1CCC[C@@H](NC(=O)c2nn(-c3ccc(Cl)cc3Cl)c(-c3ccc(Cl)cc3)c2C)C1
- Ke [1]: 10.4 nM
- permeability [2]: < 1%
- Ratio Ki [3]: 143
- Ki [4]: 2.51 µM
- Ki [5]: 0.0175 µM

Structure (SMILES): CCCCNC(=O)NC1(c2ccccc2)CCN(C(=O)c2nn(-c3ccc(Cl)cc3Cl)c(-c3ccc(Cl)cc3)c2C)CC1
- Ke [1]: 0.4 nM
- permeability [2]: < 1%
- Ratio Ki [3]: 178

Structure (SMILES): Cc1c(C(=O)N[C@@H]2CCCN(S(C)(=O)=O)C2)nn(-c2ccc(Cl)cc2Cl)c1-c1ccc(Cl)cc1
- Ke [1]: 7 nM
- permeability [2]: < 1%
- Ratio Ki [3]: 106
- Ki [4]: 1.25 µM
- Ki [5]: 0.0118 µM

Structure (SMILES): CCCNC(=O)NC1(c2ccccc2)CCN(C(=O)c2nn(-c3ccc(Cl)cc3Cl)c(-c3ccc(Cl)cc3)c2C)CC1
- Ke [1]: 0.4 nM
- Ratio Ki [3]: 39

Structure (SMILES): Cc1c(C(=O)N2CCC(NC(=O)Nc3ccc(N(C)C)cc3)(c3ccccc3)CC2)nn(-c2ccc(Cl)cc2Cl)c1-c1ccc(Cl)cc1
- Ke [1]: 264 nM
- Ratio Ki [3]: 11
- Ki [4]: 16.3 µM
- Ki [5]: 1.49 µM

Structure (SMILES): CCNC(=O)N1CCC[C@@H](NC(=O)c2nn(-c3ccc(Cl)cc3Cl)c(-c3ccc(Cl)cc3)c2C)C1
- Ke [1]: 171 nM

Structure (SMILES): CCNC(=O)N1CCC[C@H](NC(=O)c2nn(-c3ccc(Cl)cc3Cl)c(-c3ccc(Cl)cc3)c2C)C1
- Ke [1]: 280 nM

Structure (SMILES): Cc1c(C(=O)N[C@@H]2CCCN(C(=O)NC(C)(C)C)C2)nn(-c2ccc(Cl)cc2Cl)c1-c1ccc(Cl)cc1
- Ke [1]: 268 nM

Structure (SMILES): Cc1c(C(=O)NC2CCN(C(=O)NC(C)C)CC2)nn(-c2ccc(Cl)cc2Cl)c1-c1ccc(Cl)cc1
- Ke [1]: 16.7 nM
- permeability [2]: 14%
- Ratio Ki [3]: 114
- Ki [4]: 9.79 µM
- Ki [5]: 0.086 µM

Structure (SMILES): Cc1c(C(=O)N2CCC(C(=O)O)(c3ccccc3)CC2)nn(-c2ccc(Cl)cc2Cl)c1-c1ccc(Cl)cc1
- Ke [1]: 1170 nM

Structure (SMILES): CCCCNC(=O)NCC1CCC(CNC(=O)c2nn(-c3ccc(Cl)cc3Cl)c(-c3ccc(Cl)cc3)c2C)CC1 (stereo unspecified)
- Ke [1]: 274 nM

Structure (SMILES): Cc1c(C(=O)N2CCC(NC(=O)NC(C)C)(c3ccccc3)CC2)nn(-c2ccc(Cl)cc2Cl)c1-c1ccc(Cl)cc1
- Ke [1]: 0.7 nM
- Ratio Ki [3]: 364

Structure (SMILES): Cc1c(C(=O)N[C@@H]2CCCNC2)nn(-c2ccc(Cl)cc2Cl)c1-c1ccc(Cl)cc1
- Ke [1]: 1170 nM

Structure (SMILES): Cc1c(C(=O)N[C@H]2CCCN(C(=O)OC(C)(C)C)C2)nn(-c2ccc(Cl)cc2Cl)c1-c1ccc(Cl)cc1
- Ke [1]: 842 nM

Structure (SMILES): Cc1c(C(=O)NC2CCN(S(C)(=O)=O)CC2)nn(-c2ccc(Cl)cc2Cl)c1-c1ccc(Cl)cc1
- Ke [1]: 269 nM

Structure (SMILES): CCCCNC(=O)N1CCC[C@H](NC(=O)c2nn(-c3ccc(Cl)cc3Cl)c(-c3ccc(Cl)cc3)c2C)C1
- Ke [1]: 230 nM

Structure (SMILES): CCCCCCNC(=O)NC1(c2ccccc2)CCN(C(=O)c2nn(-c3ccc(Cl)cc3Cl)c(-c3ccc(Cl)cc3)c2C)CC1
- Ke [1]: 0.5 nM
- permeability [2]: < 1%
- Ratio Ki [3]: 62

Structure (SMILES): Cc1c(C(=O)NCC2CCC(CNC(=O)NC(C)(C)C)CC2)nn(-c2ccc(Cl)cc2Cl)c1-c1ccc(Cl)cc1 (stereo unspecified)
- Ke [1]: 150 nM

Structure (SMILES): Cc1c(C(=O)N2CCC(NS(C)(=O)=O)(c3ccccc3)CC2)nn(-c2ccc(Cl)cc2Cl)c1-c1ccc(Cl)cc1
- Ke [1]: 3.5 nM
- permeability [2]: 3%
- Ratio Ki [3]: 5.6

Structure (SMILES): CCNC(=O)NC1(c2ccccc2)CCN(C(=O)c2nn(-c3ccc(Cl)cc3Cl)c(-c3ccc(Cl)cc3)c2C)CC1
- Ke [1]: 10.8 nM
- Ratio Ki [3]: 12

Structure (SMILES): CC(=O)N1CCC(NC(=O)c2nn(-c3ccc(Cl)cc3Cl)c(-c3ccc(Cl)cc3)c2C)CC1
- Ke [1]: 195 nM
- Ratio Ki [3]: 34.2
- Ki [4]: 2.24 µM
- Ki [5]: 0.0653 µM
